The target in assay [1] is T1, Toll-like receptor 9 (Homo sapiens) (UniProt Q9NR96).
T1 sequence (whole entry): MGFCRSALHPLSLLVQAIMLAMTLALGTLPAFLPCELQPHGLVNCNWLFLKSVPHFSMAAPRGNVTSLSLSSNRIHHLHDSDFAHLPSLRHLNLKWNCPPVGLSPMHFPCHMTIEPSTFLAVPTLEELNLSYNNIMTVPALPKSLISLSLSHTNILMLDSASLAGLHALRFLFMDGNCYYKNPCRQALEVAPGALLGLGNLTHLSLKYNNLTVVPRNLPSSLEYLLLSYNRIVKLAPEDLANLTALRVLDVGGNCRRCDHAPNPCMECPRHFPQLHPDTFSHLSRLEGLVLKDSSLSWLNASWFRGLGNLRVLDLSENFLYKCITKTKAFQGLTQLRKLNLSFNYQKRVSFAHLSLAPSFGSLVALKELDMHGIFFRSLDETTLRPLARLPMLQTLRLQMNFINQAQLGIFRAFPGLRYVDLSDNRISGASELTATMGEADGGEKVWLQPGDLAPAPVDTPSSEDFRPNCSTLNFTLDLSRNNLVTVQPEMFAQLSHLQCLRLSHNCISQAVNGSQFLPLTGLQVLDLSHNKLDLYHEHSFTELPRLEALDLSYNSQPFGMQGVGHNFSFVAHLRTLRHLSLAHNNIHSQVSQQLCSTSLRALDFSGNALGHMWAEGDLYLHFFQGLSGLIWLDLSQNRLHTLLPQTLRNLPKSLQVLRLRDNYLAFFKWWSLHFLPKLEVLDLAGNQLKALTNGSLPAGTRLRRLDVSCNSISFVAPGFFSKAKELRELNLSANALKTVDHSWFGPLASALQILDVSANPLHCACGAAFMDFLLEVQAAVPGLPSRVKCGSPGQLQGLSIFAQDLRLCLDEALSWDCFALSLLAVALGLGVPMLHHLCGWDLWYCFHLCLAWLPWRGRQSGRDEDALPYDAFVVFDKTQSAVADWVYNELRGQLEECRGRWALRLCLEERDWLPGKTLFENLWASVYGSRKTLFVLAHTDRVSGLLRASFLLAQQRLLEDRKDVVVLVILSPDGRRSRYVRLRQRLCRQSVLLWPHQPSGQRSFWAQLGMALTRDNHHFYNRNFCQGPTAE
Put plainly: Agonist activity at human TLR9 expressed in HEK293 cells by SEAP reporter gene assay. Type of assay: cell-based. (In general: Reporter assays use an easily measured gene product as a stand-in for the process of interest.)

Assay [2] addresses T2, Toll-like receptor 7 (Homo sapiens, UniProt Q9NYK1).
T2 sequence (Q9NYK1 whole entry): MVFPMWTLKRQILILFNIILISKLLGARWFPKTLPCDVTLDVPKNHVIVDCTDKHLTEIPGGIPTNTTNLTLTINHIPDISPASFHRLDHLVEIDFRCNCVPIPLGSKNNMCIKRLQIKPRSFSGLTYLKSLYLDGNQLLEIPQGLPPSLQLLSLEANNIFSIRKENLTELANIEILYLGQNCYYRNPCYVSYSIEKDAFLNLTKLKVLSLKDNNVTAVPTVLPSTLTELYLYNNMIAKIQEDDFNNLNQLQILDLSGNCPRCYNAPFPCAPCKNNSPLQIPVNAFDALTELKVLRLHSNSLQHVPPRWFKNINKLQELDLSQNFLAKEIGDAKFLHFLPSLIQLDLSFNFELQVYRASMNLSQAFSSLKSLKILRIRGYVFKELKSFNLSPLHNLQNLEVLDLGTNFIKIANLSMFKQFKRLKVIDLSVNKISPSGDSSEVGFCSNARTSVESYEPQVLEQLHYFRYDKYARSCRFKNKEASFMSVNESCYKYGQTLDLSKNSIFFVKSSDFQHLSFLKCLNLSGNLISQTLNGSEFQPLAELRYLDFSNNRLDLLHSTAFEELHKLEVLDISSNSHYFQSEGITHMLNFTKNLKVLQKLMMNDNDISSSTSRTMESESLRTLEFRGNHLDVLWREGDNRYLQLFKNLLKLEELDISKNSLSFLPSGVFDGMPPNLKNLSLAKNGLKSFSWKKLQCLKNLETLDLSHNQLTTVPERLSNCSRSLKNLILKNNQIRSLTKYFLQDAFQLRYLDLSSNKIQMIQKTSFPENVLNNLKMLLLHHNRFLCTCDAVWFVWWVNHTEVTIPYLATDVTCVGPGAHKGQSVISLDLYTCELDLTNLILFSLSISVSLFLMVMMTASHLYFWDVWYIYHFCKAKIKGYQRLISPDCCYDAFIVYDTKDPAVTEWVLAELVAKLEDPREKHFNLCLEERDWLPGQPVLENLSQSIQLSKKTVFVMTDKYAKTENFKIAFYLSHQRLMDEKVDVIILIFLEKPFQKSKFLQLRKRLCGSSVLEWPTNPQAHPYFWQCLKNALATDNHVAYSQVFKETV
Put plainly: Agonist activity at human TLR7 expressed in HEK293 cells assessed as induction of NFKappaB activity after 24 hrs by SEAP reporter gene assay. Type of assay: cell-based. Put shortly: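 HEK293 cells stably transfected with hTLR7 or hTLR8 plus an NFκB-driven SEAP reporter, treated 24 h with compound over a μM range; SEAP secretion read out. EC50 as mean ± SD of three (TLR7) or four (TLR8) independent experiments.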

Structures are written as SMILES. The source made the active and inactive calls. The calls are words filed in the database; no cut-off is given here.

The term EC50 denotes the concentration at which the effect is half-maximal. `Nc1nc(OCCCCO)nc2c1[nH]c(=O)n2CC1CCNCC1`: the result in assay [1] was inactive. The EC50 in assay [2] is greater than 500 µM.

Values taken from ChEMBL document CHEMBL4627265, “Optimization of 8-oxoadenines with toll-like-receptor 7 and 8 activity” (Bioorg Med Chem Lett, 2020).
